# Source: PubChem BioAssay AID743238 (Broad Institute, 2013)
# Several values for one entry are separate records, joined by “and”; a condition that tells them apart may be missing. Equal entries are not always repeated. Hit rate of the full screen: of about 360,000 compounds, about 200 (0.056%) were called active.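 The calls were made as follows: active = mean normalized replicate activation at least 10% and every replicate at or above 10%; inconclusive = only one of the two criteria met; inactive = mean below 10% and not all replicates reach 10%.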 The sample as a whole holds a higher share of actives than the screen did.
# Assay: Xi reactivation inducers in mouse fibroblasts – imaging, XiGFP fibroblasts, GFP high-content imaging, set 2, primary screen (AID 743238);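 also: 0% = median of on-plate neutral control wells and 100% = ellipticine 6 µM median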
# Details: % GFP-positive cells imaging, 3 d, at 7.58 µM, hits give high values, cells co-treated with 5-aza-dC sensitizer, scaled so ellipticine positive control = 100%
# Outline: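 Material: XiGFP fibroblasts, SV40-immortalized. Buffer or medium: DMEM plus 5-aza-dC sensitizer. Compound: single concentration per compound, delivered by pin transfer. Times: 3 days compound exposure. Controls: ellipticine 6 µM.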
row,SMILES,activation
1,CCCNC(=O)N1CC(=O)N2[C@H](C1)[C@@H](c1ccc(C#Cc3ccccc3)cc1)[C@@H]2CO,-0.0025% (inactive)
2,CC(C)(C)n1nc2c(c1NC(=O)c1cc3ccccc3o1)CSC2,0% (inactive)
3,O=C(CC1CC1)N1[C@@H](CO)[C@H](c2ccccc2)C12CN(Cc1cccnc1)C2,0.0215% (inactive)
4,CC(C)CC#Cc1cnc2c(c1)C(=O)N([C@H](C)CO)C[C@H](C)[C@H](CN(C)CC1CCOCC1)O2,0.516% (inactive)
5,C[C@@H](O)C#Cc1ccc([C@@H]2[C@@H](CO)N3CCCCN(C(=O)c4ccc(F)cc4)C[C@@H]23)cc1,0.907% (inactive)
6,C[C@@H]1CCCCO[C@H](CN(C)C(=O)CCCN(C)C)[C@H](C)CN([C@@H](C)CO)C(=O)c2cc(NS(=O)(=O)c3ccc(Cl)cc3)ccc2O1,0.114% (inactive)
7,O=C(c1cccc(F)c1)N1CC[C@@H]2[C@H](CO)Nc3ccc(C#Cc4ccccc4)cc3[C@@H]21,0.0425% (inactive)
8,CO[C@@H]1CN(C)C(=O)c2ccc(NC(=O)C3CC3)cc2OC[C@H](C)N(C(=O)c2ccccc2)C[C@@H]1C,0.643% (inactive)
9,CN1CCN(C(=O)C[C@H]2CC[C@H]3[C@@H](COC[C@H](O)CN3CC3CCCC3)O2)CC1,0.0235% (inactive)
10,COC(=O)C[C@H]1CC[C@@H](NC(=O)c2ccccc2)[C@@H](CO)O1,-0.033% (inactive)
11,C[C@H](CO)N1C[C@H](C)[C@@H](CN(C)S(=O)(=O)c2cccs2)Oc2ccc(NC(=O)Nc3ccc(C(F)(F)F)cc3)cc2CC1=O,-0.017% (inactive)
12,O=C(Nc1ccc(F)cc1)N1CC(=O)N2[C@H](CO)[C@H](c3ccc(C#Cc4ccccc4)cc3)[C@H]2C1,0.018% (inactive)
13,C/C=C/c1ccc([C@@H]2[C@H](CO)N(CC3CCOCC3)C23CN(S(=O)(=O)CC)C3)cc1,0.064% (inactive)
14,C[C@@H]1CN([C@@H](C)CO)C(=O)Cc2cc(NC(=O)C3CC3)ccc2O[C@H]1CN(C)C(=O)NC1CCCCC1,-0.834% (inactive)
15,COc1ccc(NC(=O)N(C)C[C@@H]2OCCCC[C@H](C)Oc3ccc(NS(=O)(=O)c4c(C)noc4C)cc3C(=O)N([C@@H](C)CO)C[C@@H]2C)cc1,0.115% (inactive)
16,CN1C(=O)c2cc(NC(=O)c3cccc(F)c3)ccc2OC[C@@H]2O[C@@H](CC(=O)NCC3CCCCC3)CC[C@H]21,-0.045% (inactive) and -0.023% (inactive)
17,N#C[C@@H]1[C@H](c2ccccc2-c2ccccc2F)[C@@H](CO)N1C(=O)C1CCOCC1,0.163% (inactive)
